Converted amounts (≈) assume the structure as drawn. The source made the active and inactive calls. The calls are words filed in the database; no cut-off is given here.
Legend:
[1] = target: T1, Histone-lysine N-methyltransferase SMYD3 (Homo sapiens) (UniProt Q9H7B4); conditions: dose 120.0 µM
T1 sequence (whole entry): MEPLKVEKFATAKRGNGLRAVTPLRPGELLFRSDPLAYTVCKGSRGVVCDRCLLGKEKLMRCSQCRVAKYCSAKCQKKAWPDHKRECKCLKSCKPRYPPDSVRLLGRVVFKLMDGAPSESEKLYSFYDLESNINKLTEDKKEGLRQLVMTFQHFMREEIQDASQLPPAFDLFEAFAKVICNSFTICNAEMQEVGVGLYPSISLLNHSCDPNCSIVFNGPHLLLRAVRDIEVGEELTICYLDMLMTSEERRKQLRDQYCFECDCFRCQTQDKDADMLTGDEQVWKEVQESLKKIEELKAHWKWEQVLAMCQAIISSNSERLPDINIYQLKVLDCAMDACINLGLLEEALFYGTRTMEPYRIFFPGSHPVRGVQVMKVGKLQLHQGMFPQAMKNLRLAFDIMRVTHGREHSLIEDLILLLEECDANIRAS

[2] = target: T2, Histone-lysine N-methyltransferase SMYD3 (Homo sapiens, UniProt Q9H7B4); assay: Binding affinity to recombinant human SMYD3 expressed in Escherichia coli assessed as catalytic inhibition using DYDNPIFEKFGKGGTYPRRYHVSYHGK-Biotin as substrate by scintillation proximity assay
T2 sequence (Q9H7B4 whole entry): T1 sequence (whole entry)

[3] = Kinetic solubility of the compound at pH 6.5; type: physicochemical; conditions: buffer, read-out: Kinetic_solubility
[4] = Lipophilicity, log D of the compound at pH 7.5; type: physicochemical; conditions: buffer
[5] = target: T3, Histone-lysine N-methyltransferase SMYD1 (Homo sapiens) (UniProt Q8NB12); assay: Binding affinity to recombinant human SMYD1 expressed in Sf9 insect cells assessed as change in melting temperature at 120 uM by SYPRO Orange staining based thermal shift assay
T3 sequence (whole entry): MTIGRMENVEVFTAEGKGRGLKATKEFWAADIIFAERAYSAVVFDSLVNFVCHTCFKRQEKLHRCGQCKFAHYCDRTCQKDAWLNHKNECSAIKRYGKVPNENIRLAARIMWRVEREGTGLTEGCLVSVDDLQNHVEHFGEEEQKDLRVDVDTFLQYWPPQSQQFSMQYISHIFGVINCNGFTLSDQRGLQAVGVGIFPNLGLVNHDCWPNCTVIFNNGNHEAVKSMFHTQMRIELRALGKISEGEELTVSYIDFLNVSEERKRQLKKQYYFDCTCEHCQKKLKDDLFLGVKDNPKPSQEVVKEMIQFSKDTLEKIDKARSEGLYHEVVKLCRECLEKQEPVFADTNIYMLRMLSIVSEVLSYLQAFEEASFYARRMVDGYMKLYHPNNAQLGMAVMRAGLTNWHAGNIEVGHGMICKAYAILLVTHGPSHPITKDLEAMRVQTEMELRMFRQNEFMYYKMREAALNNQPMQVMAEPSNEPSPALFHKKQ
How it was run: (§1)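 SMYD1 (aa 2–490) or SMYD2 (aa 2–433), His-tagged from Sf9, Ni-NTA then gel filtration; melt at 1.4 µM protein, 8x SYPRO Orange in 20 mM Tris pH 8.0, 100 mM NaCl, 8.5% glycerol, 1.0 mM DTT; scan 25–80 °C at 0.1 °C/s; 4% DMSO control.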

[6] = target: N-lysine methyltransferase SMYD2 (Homo sapiens) (UniProt Q9NRG4); assay: Binding affinity to recombinant human SMYD2 expressed in Sf9 insect cells assessed as change in melting temperature at 120 uM by SYPRO Orange staining based thermal shift assay
Sequence of N-lysine methyltransferase SMYD2 (Homo sapiens) (Q9NRG4 whole entry): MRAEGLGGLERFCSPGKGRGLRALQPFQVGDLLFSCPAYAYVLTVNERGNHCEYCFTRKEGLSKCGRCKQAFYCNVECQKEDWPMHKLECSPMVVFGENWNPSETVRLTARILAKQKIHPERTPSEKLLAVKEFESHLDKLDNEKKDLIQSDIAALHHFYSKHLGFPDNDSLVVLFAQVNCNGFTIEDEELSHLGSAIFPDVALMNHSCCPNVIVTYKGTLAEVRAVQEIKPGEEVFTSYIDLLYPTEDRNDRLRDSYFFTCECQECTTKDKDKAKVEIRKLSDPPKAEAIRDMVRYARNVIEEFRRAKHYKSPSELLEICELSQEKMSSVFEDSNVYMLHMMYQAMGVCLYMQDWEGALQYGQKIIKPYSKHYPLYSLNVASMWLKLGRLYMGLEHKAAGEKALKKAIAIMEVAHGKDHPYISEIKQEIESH
How it was run: as §1

[7] = target: T1, Histone-lysine N-methyltransferase SMYD3 (Homo sapiens); assay: Binding affinity to recombinant human SMYD3 expressed in Escherichia coli assessed as change in melting temperature at 10 to 200 uM by SYPRO Orange staining based thermal shift assay; conditions: dose 10-200 µM
How it was run: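 Full-length untagged SMYD3 (aa 1–428, E. coli, His tag removed by TEV) at 1.5–2.0 µM with 5x SYPRO Orange in 20 mM Tris pH 7.0, 150 mM NaCl, 1.0 mM DTT; compound titration 10–200 µM; 4% DMSO control; melting scanned 25–80 °C at 0.1 °C/s; Tm shift read.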

[8] = Dissociation constant, pKa of compound; type: physicochemical
[9] = test system: Histone-lysine N-methyltransferase SMYD3 (Homo sapiens), Q9H7B4 [UNDEFINED MUTATION]; assay: Inhibition of SMYD3 catalytic inactive mutant co-expressed with HA-tagged MAP3K2 transfected in human HeLa cells assessed as reduction of MAP3K2-K260me3 level upto 10 uM incubated for 20 hrs by Western blotting analysis; type: cell-based
How it was run: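 After 4 h, compound or DMSO for 20 h. Lysates immunoblotted for MAP3K2-K260me3 (in-house antibody), HA, SMYD3 and MAP3K2 with infrared secondaries. K260me3 signal normalized to HA; three technical replicates, mean ± SEM, nonlinear fit.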

| Structure (SMILES) | deltaTm [1] [K] | IC50 [2] [nM] | solubility kinetic [3] [µg/mL] | logD [4] | deltaTm [5] [K] | deltaTm [6] [K] | deltaTm [7] [K] | pKa [8] | inhibition [9] |
| --- | --- | --- | --- | --- | --- | --- | --- | --- | --- |
| C[C@H]1CC(=O)Nc2cc(C(=O)NCCC3CC3)ccc2N1C(=O)N1CC[C@H](N)C1.Cl | 7.56 | 259 | 294 | 1.4 |  |  |  |  |  |
| CCCCNC(=O)c1ccc2c(c1)NC(=O)CC(C)N2C(=O)c1ccccc1F (configuration not stated) | 2.4 | 12000 |  |  | 0 | 0 | 0.7 |  |  |
| CCCCNC(=O)c1ccc2c(c1)NC(=O)CC(C)N2C(=O)c1cccc(F)c1 (configuration not stated) |  |  |  |  | 0 | 0.2 | 0 |  |  |
| C[C@H]1CC(=O)Nc2cc(C(=O)NCCC3CC3)ccc2N1C(=O)N1CCN(CC(F)(F)F)CC1 | 5.26 | 1510 |  | 2.2 |  |  |  |  |  |
| C[C@H]1CC(=O)Nc2cc(C(=O)NCCC3CC3)ccc2N1C(=O)NC1CCNCC1 | 6.77 | 396 | 252 (≈ 609 µM) | 1.3 |  |  |  |  |  |
| C[C@H]1CC(=O)Nc2cc(C(=O)NCCC3CC3)ccc2N1C(=O)N1CCC(N)CC1 |  |  | 318 (≈ 768 µM) | 1.4 |  |  |  |  |  |
| C[C@H]1CC(=O)Nc2cc(C(=O)NCCC3CC3)ccc2N1C(=O)N(C)C1CCNCC1 | 6.1 | 493 | 257 (≈ 602 µM) | 1.3 |  |  |  |  |  |
| C[C@H]1CC(=O)Nc2cc(C(=O)NCCC3CC3)ccc2N1C(=O)N1CCNCC1 | 7.42 | 252 | 374 (≈ 936 µM) | 1.4 |  |  |  |  |  |
| C[C@H]1CC(=O)Nc2cc(C(=O)NCCC3CC3)ccc2N1C(=O)N1CCC(F)(F)CC1 | 5.6 | 2330 | 231 (≈ 531 µM) | 2.1 |  |  |  |  |  |
| CCCNC(=O)c1ccc2c(c1)NC(=O)CC(C)N2C(=O)c1cccs1 (configuration not stated) |  | 18000 |  |  | -0.2 | 0 | 0.2 |  |  |
| CCCCNC(=O)c1ccc2c(c1)NC(=O)CC(C)N2C(=O)CCC1CCCC1 (configuration not stated) |  | 18000 |  |  | -0.2 | 0.2 | 0.4 |  |  |
| CCCCCNC(=O)c1ccc2c(c1)NC(=O)CC(C)N2C(=O)c1ccc(C)cc1 (configuration not stated) |  | 22000 |  |  | 0.2 | 0.2 | 0.2 |  |  |
| C[C@H]1CC(=O)Nc2cc(C(=O)N(C)CCC3CC3)ccc2N1C(=O)N1CC2CC2C1 (some centres not stated) | 3.9 | 2640 |  |  |  |  |  |  |  |
| CCN1CCC(N(C)C(=O)N2c3ccc(C(=O)NCCC4CC4)cc3NC(=O)C[C@@H]2C)CC1 | 8.2 | 177 | > 456 | 1.5 |  |  |  |  |  |
| CCN1CCN(C(=O)N2c3ccc(C(=O)NCCC4CC4)cc3NC(=O)C[C@@H]2C)CC1 | 7.34 | 459 | > 428 | 1.7 |  |  |  |  |  |
| C[C@H]1CC(=O)Nc2cc(C(=O)NCCC3CC3)ccc2N1C(=O)N1CC[C@@H](N)C1.Cl | 5.91 | 832 | 330 | 1.4 |  |  |  |  |  |
| C[C@H]1CC(=O)Nc2cc(C(=O)NCCC3CC3)ccc2N1C(=O)N1CCCNCC1 | 8.46 | 54.2 | > 414 | 1.4 |  |  |  | 8.8 |  |
| C[C@H]1CC(=O)Nc2cc(C(=O)NCCC3CC3)ccc2N1C(=O)N1CCC(NCC(F)(F)F)CC1 | 5.63 | 1030 | 312 (≈ 631 µM) | 2.2 |  |  |  |  |  |
| C[C@H]1CC(=O)Nc2cc(C(=O)NCCC3CC3)ccc2N1C(=O)N1CCN(CCO)CC1 | 5.63 | 1080 | 254 (≈ 573 µM) | 1.5 |  |  |  |  |  |
| C[C@H]1CC(=O)Nc2cc(C(=O)NCCC3CC3)ccc2N1C(=O)N1CCC(F)(F)C1 | 6.16 | 763 | 294 (≈ 700 µM) | 2 |  |  |  |  |  |
| CC1CC(=O)Nc2cc(C(=O)NCCC3CCC3)ccc2N1C(=O)c1ccccc1 (racemic) | 4.77 | 1850 | 87.5 (≈ 216 µM) | 2.4 |  |  |  |  |  |
| C[C@@H]1CC(=O)Nc2cc(C(=O)N(C)CCC3CC3)ccc2N1C(=O)N1CC2CC2C1 (some centres not stated) |  | > 100000 |  |  |  |  |  |  | inactive |
| CC1CC(=O)Nc2cc(C(=O)NCCC3CC3)ccc2N1C(=O)c1ccccc1 (racemic) | 3.9 | 1970 | 95.5 (≈ 244 µM) | 2.1 |  |  |  |  |  |
| CCCCCNC(=O)c1ccc2c(c1)NC(=O)CC(C)N2C(=O)C1CCCC1 (configuration not stated) |  | 27000 |  |  | -0.1 | 0.1 | 0 |  |  |
| C[C@@H]1CC(=O)Nc2cc(C(=O)NCCC3CC3)ccc2N1C(=O)N1CC2CC2C1 (some centres not stated) | 5.15 | 2530 |  |  |  |  |  |  |  |
| C[C@@H]1CC(=O)Nc2cc(C(=O)NCCC3CC3)ccc2N1C(=O)N1CCC(N)CC1 |  |  | 320 (≈ 775 µM) | 1.4 |  |  |  |  |  |
| C[C@H]1CC(=O)Nc2cc(C(=O)NCCC3CC3)ccc2N1C(=O)N(C)C1CCN(CC(F)(F)F)CC1 | 3.34 | 5560 | 345 (≈ 677 µM) | 2.4 |  |  |  |  |  |
| CCCCCNC(=O)c1ccc2c(c1)NC(=O)CC(C)N2C(=O)c1ccccc1F (configuration not stated) |  | 24000 |  |  | -0.2 | 0.2 | 0.2 |  |  |

From ChEMBL document CHEMBL5661986, “Discovery of the SMYD3 Inhibitor BAY-6035 Using Thermal Shift Assay (TSA)-Based High-Throughput Screening” (SLAS Discov, 2021)
